Data on seven molecules can be found in ChEMBL document CHEMBL1155001, “Design, synthesis of novel peptidomimetic derivatives of 4-HPR for rhabdoid tumors” (Bioorg Med Chem Lett, 2008).

For orientation: IC50 means the concentration that inhibits the measured activity by half.

Common to all, as to type: functional, cell-based
A short description of assay [1]: Cytotoxicity against INI1 gene deficient human MON cells assessed as cell survival after 3 days by MTS assay. Particulars: 72 h. The method, boiled down:
(§1)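 INI1-deficient MON rhabdoid tumor cells were grown in RPMI 1640 with 10% FBS, 2 mM L-glutamine, penicillin and streptomycin at 37 °C in 5% CO2. Survival was read by MTS after 3 days. Relative IC50 was taken from a sigmoidal variable-slope fit of % inhibition vs log concentration.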
On the technique in general: Tetrazolium assays rely on reduction of a dye to a coloured formazan, in cell work by metabolically active cells.

Assay [2] in a line: Cytotoxicity against human MON cells assessed as cell survival after 3 days by MTS assay. Particulars: 72 h. The method, boiled down: as §1
Assay [3] is described as follows: Cytotoxicity against human STM cells assessed as cell survival after 3 days by MTS assay. Particulars: 72 h.
Another assay relates to G-401. As to the kind of experiment: Cytotoxicity against human G401 cells assessed as cell survival after 3 days by MTS assay. Particulars: G-401, 72 h.

Structures are written as SMILES.

For `CCC1=C(C)/C(=C/c2ccc(C(=O)Nc3ccc(O)c(Cl)c3)cc2)CCC1(C)C`, the IC50 in assay [1] stood at 10.4 µM.
The same measure, in the same setting: the result for `CCC1=C(C)/C(=C/c2ccc(C(=O)Nc3ccc(O)c(F)c3)cc2)CCC1(C)C` reads 12.9 µM; that for `CCC1=C(C)/C(=C/c2ccc(C(=O)Nc3ccc(O)c(I)c3)cc2)CCC1(C)C`, 3.15 µM.
On the same count and under the same terms, the result for `CCC1=C(C)/C(=C/c2ccc(C(=O)Nc3ccc(O)cc3O)cc2)CCC1(C)C` reads 47.2 µM; that for `CCC1=C(C)/C(=C/c2ccc(C(=O)O)cc2)CCC1(C)C`, above 50 µM; that for `CCC1=C(C)/C(=C/c2ccc(C(=O)Nc3ccc(CO)cc3)cc2)CCC1(C)C`, 29.1 µM.
Regarding `CC1=C(/C=C/C(C)=C/C=C/C(C)=C/C(=O)Nc2ccc(O)cc2)C(C)(C)CCC1` [FENRETINIDE], the IC50 in assay [2] amounted to 12 µM; in assay [1], 14.7 µM; in assay [3] it was 5 µM; with G-401, 5 µM.
